Measurements published in ChEMBL document CHEMBL2177002, “Antifungal spectrum, in vivo efficacy, and structure-activity relationship of ilicicolin h” (ACS Med Chem Lett, 2012).
≈ marks a conversion by molar mass, not a printed value. Calls of active or inactive are those of the source. The rule behind the calls is not given here.

How the values were obtained:
Candida albicans [1] = assay: Ratio of MIC for Candida albicans 1 harboring cytochrome b G37C mutant to MIC for wild type Candida albicans; format: functional
Aspergillus fumigatus = assay: Antifungal activity against Aspergillus fumigatus MF 5668 after 24 hrs by NCCLS broth microdilution method; format: functional; details: MF 5668, 24 h
[2] = Inhibition of Saccharomyces cerevisiae MY 2141 NADH:cytochrome c oxidoreductase
Candida albicans [3] = assay: Ratio of MIC for Candida albicans 4 harboring cytochrome b G37S mutant to MIC for wild type Candida albicans; format: functional
Candida albicans [4] = assay: Ratio of MIC for Candida albicans 6 harboring cytochrome b G37S mutant to MIC for wild type Candida albicans; format: functional
[5] = Inhibition of rat liver NADH:cytochrome c oxidoreductase
Candida albicans [6] = assay: Antifungal activity against fluconazole-resistant Candida albicans MY 2301 after 24 hrs by NCCLS broth microdilution method; format: functional; details: MY 2301, 24 h
Candida albicans [7] = assay: Antifungal activity against Candida albicans after 24 hrs by NCCLS broth microdilution method in presence of 10% mouse plasma; format: functional
[8] = Inhibition of ubiquinol:cytochrome c reductase in presence of 50% mouse plasma; format: cell-free
Procedure, shortened: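 Cytochrome c reductase assay run with mouse plasma added at increasing percentages, up to 50%, to gauge the effect of plasma protein binding on inhibition.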

Saccharomyces cerevisiae [9] = assay: Antifungal activity against Saccharomyces cerevisiae MY 2141 in glucose-based medium after 24 hrs by NCCLS broth microdilution method; format: functional; details: MY 2141, 24 h
[10] = system: Meyerozyma guilliermondii; assay: Antifungal activity against Candida guilliermondii CLY 346 after 24 hrs by NCCLS broth microdilution method; format: functional; details: CLY 346, 24 h
Saccharomyces cerevisiae [11] = assay: Antifungal activity against Saccharomyces cerevisiae MY 2141 in glycerol-based medium after 24 hrs by NCCLS broth microdilution method; format: functional; details: MY 2141, 24 h
Saccharomyces cerevisiae [12] = assay: Antifungal activity against Saccharomyces cerevisiae MY 2141 assessed as inhibition of whole cell oxygen consumption at 0.003 ug/mL after 15 mins; format: functional; details: MY 2141, 0.25 h
Candida albicans [13] = assay: Ratio of MIC for Candida albicans 5 harboring cytochrome b G37D mutant to MIC for wild type Candida albicans; format: functional
[14] = Inhibition of Saccharomyces cerevisiae MY 2141 electron transport protein complex 1/3 using glycerol-3-phosphate as substrate assessed as decrease in oxygen consumption measured for 3 mins
Candida albicans [15] = assay: Ratio of MIC for Candida albicans 10 harboring cytochrome b S20I mutant to MIC for wild type Candida albicans; format: functional
[16] = Oral bioavailability in mouse; format: ADME, organism-based; details: in vivo
Candida albicans [17] = assay: Antifungal activity against Candida albicans MY 1055 infected in DBA/2 mouse assessed as reduction in kidney fungal burden administered as po bid for 2 days post infection measured after 4 days; format: functional; details: MY 1055, Kidney
Procedure, shortened: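 DBA/2 mice infected intravenously with 5.4 × 10⁴ cfu of C. albicans MY1055. Dosed orally twice daily for 2 days in 10% aqueous DMSO at 50, 25, 12.5 and 6.25 mg/kg. Kidney Candida burden determined 4 days after infection and compared with vehicle-treated controls by Excel t test (p < 0.05). ED90 is the dose giving 90% reduction of kidney C. albicans.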

[18] = Inhibition of Saccharomyces cerevisiae MY 2141 electron transport protein complex 1/3 using NADH as substrate assessed as decrease in oxygen consumption measured for 3 mins
Candida albicans [19] = assay: Ratio of MIC for Candida albicans 12 harboring cytochrome b Q22E mutant to MIC for wild type Candida albicans; format: functional
[20] = Half life in mouse; format: ADME, organism-based; details: in vivo
Candida albicans [21] = assay: Ratio of MIC for Candida albicans 5 harboring cytochrome b G37S mutant to MIC for wild type Candida albicans; format: functional
[22] = Clearance in mouse; format: ADME, organism-based; details: in vivo
Candida albicans [23] = assay: Antifungal activity against Candida albicans MY 1055 in glucose-based medium after 24 hrs by NCCLS broth microdilution method; format: functional; details: MY 1055, 24 h
Cryptococcus neoformans = assay: Antifungal activity against Cryptococcus neoformans MY 2061 infected in DBA/2 mouse assessed as reduction in spleen fungal burden at 100 mg/kg, ip bid; format: functional, organism-based; design: dose 100 mg/kg
Procedure, shortened: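 Mice with disseminated C. neoformans MY2061 infection (8 × 10⁵ cfu/mouse). Dosed twice daily at 100 or 50 mg/kg, oral or intraperitoneal, in 5% aqueous DMSO. Spleen burden measured as log cfu/g of spleen and compared by Excel t test (p < 0.05).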

[24] = Inhibition of Saccharomyces cerevisiae MY 2141 electron transport protein complex 4 using ascorbate/TMPD as substrate assessed as decrease in oxygen consumption measured for 3 mins
Clavispora lusitaniae = assay: Antifungal activity against Candida lusitaniae MY 1396 after 24 hrs by NCCLS broth microdilution method; format: functional; details: MY 1396, 24 h
[25] = Selectivity ratio of IC50 for bovine NADH:cytochrome c oxidoreductase to IC50 for Saccharomyces cerevisiae MY 2141 NADH:cytochrome c oxidoreductase
Candida albicans [26] = assay: Antifungal activity against Candida albicans SC 53124 after 24 hrs by NCCLS broth microdilution method; format: functional; details: SC 53124, 24 h
Candida albicans [27] = assay: Antifungal activity against Candida albicans MY 1055 infected in DBA/2 mouse assessed as reduction in kidney fungal burden administered as iv tid after 24 hrs; format: functional; details: MY 1055, Kidney
Procedure, shortened: (§1)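 Abbreviated 24 h version of the disseminated C. albicans kidney-burden model in mice. Dosing intravenous, thrice daily, at total doses of 50 or 25 mg/kg/day. Kidney burden compared with controls by Excel t test (p < 0.05). ED90 expressed as mg/kg/day.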

Pichia kudriavzevii = assay: Antifungal activity against Candida krusei CLY 549 after 24 hrs by NCCLS broth microdilution method; format: functional; details: CLY 549, 24 h
[28] = Inhibition of Saccharomyces cerevisiae MY 2141 cytochrome b-c1 complex Qn site in ubiquinol:Cytochrome c reductase
Candida albicans [29] = assay: Ratio of MIC for Candida albicans 8 harboring cytochrome b G37S mutant to MIC for wild type Candida albicans; format: functional
Candida parapsilosis = assay: Antifungal activity against Candida parapsilosis ATCC 22019 after 24 hrs by NCCLS broth microdilution method; format: functional; details: Lodderomyces parapsilosis, ATCC 22019, 24 h
[30] = system: Meyerozyma guilliermondii; assay: Antifungal activity against Candida guilliermondii CLY 308 after 24 hrs by NCCLS broth microdilution method; format: functional; details: CLY 308, 24 h
[31] = Inhibition of bovine ubiquinol-cytochrome c reductase after 2 mins by stopped flow rapid scanning spectroscopy; design: species or system Bos taurus
Candida albicans [32] = assay: Ratio of MIC for Candida albicans 11 harboring cytochrome b G37C mutant to MIC for wild type Candida albicans; format: functional
Candida albicans [33] = assay: Antifungal activity against Candida albicans MY 1055 infected in DBA/2 mouse assessed as reduction in kidney fungal burden at 25 to 50 mg/kg, iv tid after 24 hrs; format: functional, organism-based; procedure, shortened: as §1
Candida albicans [34] = assay: Ratio of MIC for Candida albicans 15 harboring cytochrome b G37S mutant to MIC for wild type Candida albicans; format: functional
Nakaseomyces glabratus = assay: Antifungal activity against Candida glabrata CLY 574 after 24 hrs by NCCLS broth microdilution method; format: functional; details: CLY 574, 24 h
[35] = Inhibition of Saccharomyces cerevisiae MY 2141 electron transport protein complex 2/3 using succinate as substrate assessed as decrease in oxygen consumption measured for 3 mins

C/C=C/[C@@H]1[C@H]2C[C@@H](C)CC[C@@H]2C(C)=C[C@H]1C(=O)c1c(O)c(-c2ccc(O)cc2)c[nH]c1=O [ILICICOLIN H]
Ratio (Candida albicans [1]): 250 | MIC (Aspergillus fumigatus): 0.08 µg/mL (≈ 0.185 µM) | IC50 [2]: 2.31 nM | Ratio (Candida albicans [3]): 250 | Ratio (Candida albicans [4]): 250 | IC50 [5]: 1.5 µg/mL (≈ 3.46 µM) | MIC (Candida albicans [6]): 0.04 µg/mL (≈ 0.0923 µM) | MIC (Candida albicans [7]): > 1 µg/mL | inhibition [8]: inactive | MIC (Saccharomyces cerevisiae [9]): > 50 µg/mL | MIC [10]: 0.01 µg/mL (≈ 0.0231 µM) | MIC (Saccharomyces cerevisiae [11]): 0.012 µg/mL (≈ 0.0277 µM) | inhibition at 0.003 µg/mL (Saccharomyces cerevisiae [12]): 100% | Ratio (Candida albicans [13]): 250 | IC50 [14]: 0.02 µg/mL (≈ 0.0461 µM) | Ratio (Candida albicans [15]): 250 | bioavailability [16]: 72% | ED90 (Candida albicans [17]): 15.4 mg/kg | IC50 [18]: 0.08 µg/mL (≈ 0.185 µM) | Ratio (Candida albicans [19]): 250 | half-life [20]: 2.5 h | Ratio (Candida albicans [21]): 250 | clearance [22]: 16 mL/min/kg | MIC (Candida albicans [23]): > 50 µg/mL | Activity (Cryptococcus neoformans): Active | IC50 [24]: > 10 µg/mL | MIC (Clavispora lusitaniae): 0.01 µg/mL (≈ 0.0231 µM) | Ratio IC50 [25]: > 70 | MIC (Candida albicans [26]): 0.01 µg/mL (≈ 0.0231 µM) | ED90 (Candida albicans [27]): 22.3 mg/kg/day | MIC (Pichia kudriavzevii): 0.01 µg/mL (≈ 0.0231 µM) | IC50 [28]: 3 nM | Ratio (Candida albicans [29]): 250 | MIC (Candida parapsilosis): 0.01 µg/mL (≈ 0.0231 µM) | MIC [30]: 0.01 µg/mL (≈ 0.0231 µM) | IC50 [31]: 200 nM | Ratio (Candida albicans [32]): 250 | Activity (Candida albicans [33]): Active | Ratio (Candida albicans [34]): 250 | MIC (Nakaseomyces glabratus): 0.01 µg/mL (≈ 0.0231 µM) | IC50 [35]: 1 µg/mL (≈ 2.31 µM)
